Test results reported in ChEMBL document CHEMBL1137574, “Synthesis and structure-activity relationship for a novel class of potent and selective carbamate-based inhibitors of hormone selective lipase with acute in vivo antilipolytic effects” (J Med Chem, 2007).
The source made the active and inactive calls. The rule behind the calls is not given here.

Experiments:
Cytochrome P450 2D6 = Cytochrome P450 2D6 (Homo sapiens, UniProt P10635); test: Inhibition of CYP2D6 in human liver microsome; assay type: ADME; settings: microsomes
Sequence of Cytochrome P450 2D6 (P10635 whole entry): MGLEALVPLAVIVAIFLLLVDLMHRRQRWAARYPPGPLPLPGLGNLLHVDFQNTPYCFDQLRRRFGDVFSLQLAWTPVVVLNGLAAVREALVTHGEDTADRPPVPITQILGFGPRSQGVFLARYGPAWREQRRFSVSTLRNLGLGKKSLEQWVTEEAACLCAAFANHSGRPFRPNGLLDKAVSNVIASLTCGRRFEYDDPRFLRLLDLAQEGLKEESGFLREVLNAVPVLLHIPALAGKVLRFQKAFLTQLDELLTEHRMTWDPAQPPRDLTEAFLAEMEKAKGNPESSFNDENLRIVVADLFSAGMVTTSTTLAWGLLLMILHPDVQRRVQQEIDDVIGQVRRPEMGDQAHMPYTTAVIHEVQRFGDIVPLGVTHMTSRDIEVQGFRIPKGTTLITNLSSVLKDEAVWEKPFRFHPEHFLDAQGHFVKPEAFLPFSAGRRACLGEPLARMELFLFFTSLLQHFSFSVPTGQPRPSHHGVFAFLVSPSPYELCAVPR
Method in brief: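 Pooled human liver microsomes (0.1 mg, ≥15 donors) incubated 10 min at 37 °C with 1 mM NADPH and test compound at 20 µM, in triplicate. Substrates at Km: CYP1A2, 14C-phenacetin 40 µM; CYP2D6, 14C-dextromethorphan 3 µM. Conversion read by charcoal extraction then scintillation counting of the supernatant.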

[1] = molecular target: T1, Lipoprotein lipase (Bos taurus) (UniProt P11151); test: Inhibition of bovin lipoprotein lipase
T1 sequence (whole entry): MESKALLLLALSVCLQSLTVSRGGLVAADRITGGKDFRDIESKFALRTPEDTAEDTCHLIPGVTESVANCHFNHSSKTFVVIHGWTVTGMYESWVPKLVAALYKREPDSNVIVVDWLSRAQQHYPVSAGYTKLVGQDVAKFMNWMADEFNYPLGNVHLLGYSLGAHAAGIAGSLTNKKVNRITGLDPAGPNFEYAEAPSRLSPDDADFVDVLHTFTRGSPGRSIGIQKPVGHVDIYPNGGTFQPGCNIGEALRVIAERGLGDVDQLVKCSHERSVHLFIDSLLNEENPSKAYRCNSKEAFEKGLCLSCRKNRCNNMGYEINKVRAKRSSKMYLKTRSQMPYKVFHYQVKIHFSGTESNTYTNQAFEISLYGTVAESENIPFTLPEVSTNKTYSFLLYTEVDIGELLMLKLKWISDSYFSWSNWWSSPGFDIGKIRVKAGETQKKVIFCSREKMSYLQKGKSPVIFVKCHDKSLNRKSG
Method in brief: (§1)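 Lipase inhibition (pancreatic, bovine lipoprotein, human hepatic) used a fluorochrome (NBD)-labelled triacylglyceride substrate. Inhibitor at six concentrations, 5-fold dilutions from a maximum of 100 µM, each point the mean of two measurements. IC50 from sigmoidal variable-slope nonlinear regression.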

Homo sapiens [2] = species on record: Homo sapiens; test: Inhibition of butyrylcholine lipase
[3] = molecular target: T2, Pancreatic triacylglycerol lipase (Homo sapiens) (UniProt P16233); test: Inhibition of Pancreatic lipase; method in brief: as §1
T2 sequence (whole entry): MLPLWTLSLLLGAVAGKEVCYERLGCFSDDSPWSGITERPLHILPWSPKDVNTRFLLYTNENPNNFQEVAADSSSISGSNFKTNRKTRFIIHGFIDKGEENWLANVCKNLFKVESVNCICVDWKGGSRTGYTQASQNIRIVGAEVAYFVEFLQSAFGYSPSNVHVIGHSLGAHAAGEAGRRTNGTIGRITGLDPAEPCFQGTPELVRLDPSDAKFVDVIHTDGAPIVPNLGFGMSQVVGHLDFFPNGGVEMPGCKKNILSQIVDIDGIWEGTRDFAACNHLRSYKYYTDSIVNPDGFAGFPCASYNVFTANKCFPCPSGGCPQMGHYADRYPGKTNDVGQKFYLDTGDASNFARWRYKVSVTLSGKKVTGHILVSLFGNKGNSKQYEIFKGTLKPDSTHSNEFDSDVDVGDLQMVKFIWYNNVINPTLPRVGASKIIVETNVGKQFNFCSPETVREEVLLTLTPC

Cytochrome P450 2C9 = Cytochrome P450 2C9 (Homo sapiens, UniProt P11712); test: Inhibition of CYP2C9 in human liver microsome; assay type: ADME; settings: microsomes
Sequence of Cytochrome P450 2C9 (P11712 whole entry): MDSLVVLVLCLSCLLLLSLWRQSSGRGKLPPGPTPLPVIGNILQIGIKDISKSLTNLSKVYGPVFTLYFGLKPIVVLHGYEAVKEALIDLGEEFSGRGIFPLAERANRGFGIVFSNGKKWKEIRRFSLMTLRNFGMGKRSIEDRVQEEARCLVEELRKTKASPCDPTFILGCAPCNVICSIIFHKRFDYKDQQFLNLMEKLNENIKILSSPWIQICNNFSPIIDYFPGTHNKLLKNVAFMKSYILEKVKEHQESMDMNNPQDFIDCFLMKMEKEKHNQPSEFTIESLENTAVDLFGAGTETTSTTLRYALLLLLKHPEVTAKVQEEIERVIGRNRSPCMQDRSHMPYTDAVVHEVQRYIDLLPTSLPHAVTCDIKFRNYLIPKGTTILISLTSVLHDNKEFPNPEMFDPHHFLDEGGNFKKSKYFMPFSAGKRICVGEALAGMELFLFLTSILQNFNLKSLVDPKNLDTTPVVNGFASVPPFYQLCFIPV

Homo sapiens [4] = species on record: Homo sapiens; test: Inhibition of acetylcholine lipase
Rattus norvegicus = test: Antilipolytic activity in Sprague-Dawley rat at 10 mg/kg, po; assay type: ADME, organism-based; parameters: dose 10 mg/kg, route oral; settings: in vivo
Method in brief: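 Male Sprague-Dawley rats, 12 weeks old, fasted overnight; single 10 mg/kg p.o. dose (n = 4 per group; vehicle n = 8). Orbital plexus blood under isoflurane taken at baseline (0.5 h predose) and 1, 3 and 5 h postdose into EDTA tubes with 0.1% NaF. Plasma glycerol measured on an automated analyzer as the antilipolytic endpoint.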

[5] = Drug level in Sprague-Dawley rat at 10 mg/kg, po after 1 hr; assay type: ADME, organism-based; parameters: dose 10 mg/kg, route oral; settings: in vivo, read-out: Drug uptake
Method in brief: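 Overnight-fasted male Sprague-Dawley rats received 10 mg/kg p.o. (n = 4). Plasma from orbital blood was collected into EDTA/NaF tubes, stored at -80 °C, and drug measured by turbulent-flow chromatography–MS/MS against plasma calibration curves (10-3000 ng/mL).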

[6] = molecular target: T3, Hepatic triacylglycerol lipase (Homo sapiens) (UniProt P11150); test: Inhibition of hepatic lipase; method in brief: as §1
T3 sequence (whole entry): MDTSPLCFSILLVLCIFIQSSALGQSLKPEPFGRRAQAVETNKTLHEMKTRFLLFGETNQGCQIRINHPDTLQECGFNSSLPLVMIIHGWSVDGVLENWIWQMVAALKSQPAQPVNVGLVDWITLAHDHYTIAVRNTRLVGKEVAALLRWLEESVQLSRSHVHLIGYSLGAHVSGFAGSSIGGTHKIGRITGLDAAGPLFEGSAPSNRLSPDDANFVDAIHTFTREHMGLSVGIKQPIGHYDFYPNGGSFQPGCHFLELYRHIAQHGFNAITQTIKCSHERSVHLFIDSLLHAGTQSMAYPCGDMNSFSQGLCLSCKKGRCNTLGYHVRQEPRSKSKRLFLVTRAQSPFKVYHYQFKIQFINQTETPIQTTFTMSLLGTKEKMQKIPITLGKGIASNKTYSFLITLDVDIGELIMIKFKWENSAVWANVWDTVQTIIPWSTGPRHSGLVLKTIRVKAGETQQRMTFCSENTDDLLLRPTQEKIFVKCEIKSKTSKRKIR

Row | Structure (SMILES) | Activity (Cytochrome P450 2D6) | Activity [1] | Activity (Homo sapiens [2]) | Activity [3] | Activity (Cytochrome P450 2C9) | Activity (Homo sapiens [4]) | Activity (Rattus norvegicus) | concentration at 1 h [5] [ng/mL] | Activity [6]
1 | O=C(Oc1ccc(Oc2ccc(C(F)(F)F)cn2)cc1)N1CCC(O)CC1 | Not Active | inactive | inactive | inactive | Not Active | inactive | Active | 3200 | inactive
2 | O=C(Oc1ccc(Oc2ccc(C(F)(F)F)cn2)cc1)N1CCC(CO)CC1 | Not Active | inactive | inactive | inactive | Not Active | inactive | Active | 379 | inactive
